Assay results taken from ChEMBL document CHEMBL1139389, “Discovery of the Poly(ADP-ribose) polymerase (PARP) inhibitor 2-[(R)-2-methylpyrrolidin-2-yl]-1H-benzimidazole-4-carboxamide (ABT-888) for the treatment of cancer” (J Med Chem, 2009).

Legend:
Assay type in all cases: ADME, organism-based
[1] = Oral bioavailability in CD1 mouse at 10 mg/kg; settings: in vivo
How it was run: (§1)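 Mouse PK: oral dose 10 mg/kg in 2.5% EtOH, 1 drop Tween-80, 25% PEG400 in PBS; iv dose 3 mg/kg in 2.5% EtOH, 5% DMSO, 1 drop Tween-80, 25% PEG400 in PBS. Oral bioavailability, iv half-life, oral AUC and Cmax derived from plasma profiles.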

[2] = Half life in CD1 mouse at 3 mg/kg, iv; design: dose 3 mg/kg, route intravenous; settings: in vivo; how it was run: as §1
[3] = AUC in CD1 mouse at 10 mg/kg, po; design: dose 10 mg/kg, route oral; settings: plasma; how it was run: as §1
[4] = Cmax in CD1 mouse at 10 mg/kg, po; design: dose 10 mg/kg, route oral; settings: in vivo; how it was run: as §1

bioavailability [1]: 100% | half-life [2]: 1.4 h | AUC [3]: 1000 ng·h/mL | Cmax [4]: 500 ng/mL
SMILES: CC(C)N1CCC(C)(c2nc3c(C(N)=O)cccc3[nH]2)C1 (centres undefined)
